From ChEMBL document CHEMBL5058577, “EUbOPEN Chemogenomics Library 2 (Multiplex)” (2022)

Test system: Fibroblast
Experiment: Multiplex assay against human fibroblast
Format: toxicity, cell-based
In short: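 Compound was added to live cells that had been stained at seeding with Hoechst33342, BioTracker Green Microtubule Cytoskeleton Dye, MitoTracker Red and Annexin V Alexa Fluor 680, and imaging followed on a CQ1 microscope at 37°C and 5% CO2. CellPathfinder machine-learning gating divided cells into Hoechst high-intensity objects or normal cells, normal cells into healthy, pyknosed or fragmented nuclei, and pyknosed cells into mitotic or apoptotic. Tubulin, mitochondrial-mass and membrane-permeability phenotypes are per cents of healthy-nucleus cells.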

[1] = 12 h, 1 µM, compound concentration 1 uM, replicate 1
[2] = 12 h, 1 µM, compound concentration 1 uM, replicate 2
[3] = 12 h, 10 µM, compound concentration 10 uM, replicate 1
[4] = 12 h, 10 µM, compound concentration 10 uM, replicate 2
[5] = 24 h, 1 µM, compound concentration 1 uM, replicate 1
[6] = 24 h, 1 µM, compound concentration 1 uM, replicate 2
[7] = 24 h, 10 µM, compound concentration 10 uM, replicate 1
[8] = 24 h, 10 µM, compound concentration 10 uM, replicate 2
[9] = 48 h, 1 µM, compound concentration 1 uM, replicate 1
[10] = 48 h, 1 µM, compound concentration 1 uM, replicate 2
[11] = 48 h, 10 µM, compound concentration 10 uM, replicate 1
[12] = 48 h, 10 µM, compound concentration 10 uM, replicate 2

`COc1cccc2c1c(NS(=O)(=O)c1ccc(Cl)s1)nn2Cc1cccc(CNC(=O)C(C)(C)O)c1` was tested, and the “Population Apoptotic (%)” value [1] was 43%, the “Population Fragmented Nuclei (%)” value [1] was 16% and the “Population Healthy Nuclei (%)” value [1] was 66%. The “Population Hoechst High Intensity Objects (%)” value [1] was 0%, the “Population Membrane Permeable-Phenotype (%)” value [1] was 1% and the “Population Mitochondria Different-Phenotype (%)” value [1] was 2%. For the same molecule, the “Population Mitotic Cells (%)” value [1] was 56%, the “Population Normal (%)” value [1] was 99% and the “Population Pyknosed Nuclei (%)” value [1] was 17%. The “Population Tubulin-Different-Phenotype (%)” value [1] was 27%, the “Total Cell Count” value [1] was 134 and the “Population Apoptotic (%)” value [2] was 33%. The “Population Fragmented Nuclei (%)” value [2] was 26%, the “Population Healthy Nuclei (%)” value [2] was 54% and the “Population Membrane Permeable-Phenotype (%)” value [2] was 4%. The “Population Mitochondria Different-Phenotype (%)” value [2] was 1%, the “Population Mitotic Cells (%)” value [2] was 66% and the “Population Normal (%)” value [2] was 100%. The “Population Pyknosed Nuclei (%)” value [2] was 18%, the “Population Tubulin-Different-Phenotype (%)” value [2] was 18% and the “Total Cell Count” value [2] was 112. The “Population Apoptotic (%)” value [3] was 42%, the “Population Fragmented Nuclei (%)” value [3] was 13% and the “Population Healthy Nuclei (%)” value [3] was 72%. The “Population Hoechst High Intensity Objects (%)” value [3] was 2%, the “Population Membrane Permeable-Phenotype (%)” value [3] was 1% and the “Population Mitochondria Different-Phenotype (%)” value [3] was 11%. The “Population Mitotic Cells (%)” value [3] was 57%, the “Population Normal (%)” value [3] was 97% and the “Population Pyknosed Nuclei (%)” value [3] was 13%. For the same molecule, the “Population Tubulin-Different-Phenotype (%)” value [3] was 37%, the “Total Cell Count” value [3] was 211 and the “Population Apoptotic (%)” value [4] was 41%. The “Population Fragmented Nuclei (%)” value [4] was 24%, the “Population Healthy Nuclei (%)” value [4] was 55% and the “Population Hoechst High Intensity Objects (%)” value [4] was 7%. For the same molecule, the “Population Membrane Permeable-Phenotype (%)” value [4] was 7%, the “Population Mitochondria Different-Phenotype (%)” value [4] was 4% and the “Population Mitotic Cells (%)” value [4] was 58%. For the same molecule, the “Population Normal (%)” value [4] was 92%, the “Population Pyknosed Nuclei (%)” value [4] was 19% and the “Population Tubulin-Different-Phenotype (%)” value [4] was 55%. For the same molecule, the “Total Cell Count” value [4] was 174, the “Population Apoptotic (%)” value [5] was 55% and the “Population Fragmented Nuclei (%)” value [5] was 19%. For the same molecule, the “Population Healthy Nuclei (%)” value [5] was 68%, the “Population Hoechst High Intensity Objects (%)” value [5] was 2% and the “Population Membrane Permeable-Phenotype (%)” value [5] was 2%. The “Population Mitochondria Different-Phenotype (%)” value [5] was 3%, the “Population Mitotic Cells (%)” value [5] was 44% and the “Population Normal (%)” value [5] was 97%. For the same molecule, the “Population Pyknosed Nuclei (%)” value [5] was 12%, the “Population Tubulin-Different-Phenotype (%)” value [5] was 28% and the “Total Cell Count” value [5] was 144. For the same molecule, the “Population Apoptotic (%)” value [6] was 50%, the “Population Fragmented Nuclei (%)” value [6] was 28% and the “Population Healthy Nuclei (%)” value [6] was 49%. The “Population Hoechst High Intensity Objects (%)” value [6] was 1%, the “Population Membrane Permeable-Phenotype (%)” value [6] was 7% and the “Population Mitochondria Different-Phenotype (%)” value [6] was 5%. The “Population Mitotic Cells (%)” value [6] was 50%, the “Population Normal (%)” value [6] was 98% and the “Population Pyknosed Nuclei (%)” value [6] was 22%. For the same molecule, the “Population Tubulin-Different-Phenotype (%)” value [6] was 35%, the “Total Cell Count” value [6] was 110 and the “Population Apoptotic (%)” value [7] was 48%. For the same molecule, the “Population Fragmented Nuclei (%)” value [7] was 11%, the “Population Healthy Nuclei (%)” value [7] was 74% and the “Population Hoechst High Intensity Objects (%)” value [7] was 2%. The “Population Membrane Permeable-Phenotype (%)” value [7] was 1%, the “Population Mitochondria Different-Phenotype (%)” value [7] was 7% and the “Population Mitotic Cells (%)” value [7] was 52%. For the same molecule, the “Population Normal (%)” value [7] was 97%, the “Population Pyknosed Nuclei (%)” value [7] was 13% and the “Population Tubulin-Different-Phenotype (%)” value [7] was 30%. The “Total Cell Count” value [7] was 190, the “Population Apoptotic (%)” value [8] was 50% and the “Population Fragmented Nuclei (%)” value [8] was 22%. For the same molecule, the “Population Healthy Nuclei (%)” value [8] was 55%, the “Population Hoechst High Intensity Objects (%)” value [8] was 8% and the “Population Membrane Permeable-Phenotype (%)” value [8] was 6%. For the same molecule, the “Population Mitochondria Different-Phenotype (%)” value [8] was 2%, the “Population Mitotic Cells (%)” value [8] was 50% and the “Population Normal (%)” value [8] was 92%. For the same molecule, the “Population Pyknosed Nuclei (%)” value [8] was 22%, the “Population Tubulin-Different-Phenotype (%)” value [8] was 48% and the “Total Cell Count” value [8] was 175. The “Population Apoptotic (%)” value [9] was 62%, the “Population Fragmented Nuclei (%)” value [9] was 21% and the “Population Healthy Nuclei (%)” value [9] was 66%. For the same molecule, the “Population Hoechst High Intensity Objects (%)” value [9] was 5%, the “Population Membrane Permeable-Phenotype (%)” value [9] was 1% and the “Population Mitochondria Different-Phenotype (%)” value [9] was 5%. The “Population Mitotic Cells (%)” value [9] was 37%, the “Population Normal (%)” value [9] was 94% and the “Population Pyknosed Nuclei (%)” value [9] was 12%. The “Population Tubulin-Different-Phenotype (%)” value [9] was 30%, the “Total Cell Count” value [9] was 135 and the “Population Apoptotic (%)” value [10] was 75%. The “Population Fragmented Nuclei (%)” value [10] was 26%, the “Population Healthy Nuclei (%)” value [10] was 60% and the “Population Hoechst High Intensity Objects (%)” value [10] was 2%. For the same molecule, the “Population Membrane Permeable-Phenotype (%)” value [10] was 8%, the “Population Mitochondria Different-Phenotype (%)” value [10] was 3% and the “Population Mitotic Cells (%)” value [10] was 25%. The “Population Normal (%)” value [10] was 97%, the “Population Tubulin-Different-Phenotype (%)” value [10] was 55% and the “Total Cell Count” value [10] was 99. The “Population Apoptotic (%)” value [11] was 63%, the “Population Fragmented Nuclei (%)” value [11] was 13% and the “Population Healthy Nuclei (%)” value [11] was 73%. The “Population Hoechst High Intensity Objects (%)” value [11] was 5%, the “Population Membrane Permeable-Phenotype (%)” value [11] was 3% and the “Population Mitochondria Different-Phenotype (%)” value [11] was 10%. The “Population Mitotic Cells (%)” value [11] was 36%, the “Population Normal (%)” value [11] was 94% and the “Population Pyknosed Nuclei (%)” value [11] was 12%. For the same molecule, the “Population Tubulin-Different-Phenotype (%)” value [11] was 40%, the “Total Cell Count” value [11] was 187 and the “Population Apoptotic (%)” value [12] was 51%. The “Population Fragmented Nuclei (%)” value [12] was 33%, the “Population Healthy Nuclei (%)” value [12] was 49% and the “Population Hoechst High Intensity Objects (%)” value [12] was 6%. For the same molecule, the “Population Mitochondria Different-Phenotype (%)” value [12] was 4%, the “Population Mitotic Cells (%)” value [12] was 48% and the “Population Normal (%)” value [12] was 93%. The “Population Pyknosed Nuclei (%)” value [12] was 17% and the “Population Tubulin-Different-Phenotype (%)” value [12] was 43%.
